Screening results as filed in PubChem BioAssay.
Only some compounds are listed: those with a hit (about 1.4% of all), similar ones and a draw of the others.
Tn7 DDE FP = DD(E)-Tn7 binding inhibition, primary FP screen; P02675; FP displacement of FITC-Tn7 peptide from fibrin DD(E); 0% = median of compound wells per plate; inhibition, % at 8.3 µM; 370,000 tested, 0.13% active;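 active = inhibition above the mean of compounds falling within the control limits plus 3 SD of them, cut at about 14% in these data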;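 also: 0% = plate median of compound wells and 100% = 10 µM Aha-Tn7 peptide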
Target sequence (P02675 whole entry, looked up): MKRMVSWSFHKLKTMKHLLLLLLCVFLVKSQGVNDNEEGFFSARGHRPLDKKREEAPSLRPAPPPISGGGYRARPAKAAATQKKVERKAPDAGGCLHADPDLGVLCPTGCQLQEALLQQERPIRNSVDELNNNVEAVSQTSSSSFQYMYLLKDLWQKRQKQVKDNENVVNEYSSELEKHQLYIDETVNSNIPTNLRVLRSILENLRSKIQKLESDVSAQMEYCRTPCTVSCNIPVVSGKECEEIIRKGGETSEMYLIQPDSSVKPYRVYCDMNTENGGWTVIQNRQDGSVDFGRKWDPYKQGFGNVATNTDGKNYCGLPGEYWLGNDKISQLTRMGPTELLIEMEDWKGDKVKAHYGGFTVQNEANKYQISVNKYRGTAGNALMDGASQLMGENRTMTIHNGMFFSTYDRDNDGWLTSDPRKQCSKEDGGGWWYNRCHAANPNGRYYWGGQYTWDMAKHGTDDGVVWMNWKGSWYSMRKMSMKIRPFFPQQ
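Assay system: Fibrin-DD(E) protein isolated from polymerized human fibrin clots; read-out basis: percent inhibition; medium: Tris/NaCl/CaCl2 buffer, pH 7.8; signal: FP measurement; incubation: 10 min plus 3 h, room temperature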
cardiac RTF act = increases calcium sensitivity of human cardiac regulated thin filaments | activation, % at 7.2 µM | AID 493008 | 340,000 tested, 0.24% active | IANBD-labeled TnC RTF fluorescence at EC20 calcium; 0% EC20 calcium, 100% full calcium;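 active = activation above the mean over all tested compounds plus 3 SD, cut at about 30% in these data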;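 also: rise in fluorescence read as greater calcium sensitivity of cardiac thin filaments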
DDE Tn6 FP inh = disrupts Tn6 cyclic peptide binding to fibrin D-Dimer-E complex. Fibrin DD(E) TRITC-Tn6 fluorescence polarization displacement. P02675. AID 720509. inhibition, % at 8.3 µM. 370,000 tested, 0.21% active;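 active = inhibition above a per-campaign cutoff: mean of compounds within control limits plus 3 SD, cut at about 15% in these data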;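 also: 0% = median of all compound wells on the plate and 100% = blocking peptide control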
Cardiac RTF inh = cardiac RTF calcium desensitization. P19429+P45379. IANBD-labeled cardiac RTF, Ca2+ fluorescence. inhibition, % at 7.15 µM. 340,000 tested, 0.12% active;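 active = inhibition above the mean inhibition of all tested compounds plus 3 SD, cut at about 17% in these data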;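 also: assay run at fixed EC70 calcium of 1.6 mM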
CRFBP-R2 block = antagonists of CRF-binding protein/CRF-R2 receptor complex. HEK293 CRF-R2/CRF-BP, CRF-induced calcium fluorescence. inhibition, % at 11.8 µM. 350,000 tested, 0.59% active;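 active = inhibition of the ligand-induced calcium signal above about 50% at the single tested concentration, limit read from the data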
CRFR2-BP ag = agonists of human CRF-binding protein/CRF-R2 receptor complex; activation, % at 13.2 µM; 350,000 tested, 0.46% active; HEK293 CRF-R2/CRF-BP, calcium dye fluorescence (FLIPR); percent of saturating CRF peptide response;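 active = activation of at least 50%, plus an integration ratio under a set limit after plate pattern correction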;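 also: plate controls were neutral control wells without compound for no effect and CRF at EC100 for full effect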
Tn7 DDE conf = confirmation of inhibitors of Tn7 binding to human fibrin DD(E); shares compounds with Tn7 DDE FP; FP displacement of TRITC-Tn7 peptide from DD(E); 0% set at plate's compound-well median; inhibition, % at 8.3 µM; 460 tested, 5% active;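 active = inhibition above the campaign cutoff, the mean of compounds within control limits plus 3 SD, cut at about 14% in these data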;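 also: 100% = median FP of high control wells holding Aha-Tn7 inhibitor peptide; displacers lower polarization since freed probe rises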
DDE Tn7 FP ctr = counter-screen for inhibitors of Tn7 peptide binding to fibrin DD(E); shares compounds with Tn7 DDE FP; TRITC-Tn7 probe displacement, fluorescence polarization; inhibition, % at 8.3 µM; 460 tested, 3% active; AID 720633;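 active = inhibition above the cutoff, the mean of compounds lying between the control bounds plus 3 SD of those compounds, cut at about 17% in these data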;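 also: 0% = median of compound sample wells and 100% = excess unlabeled Aha-Tn7 peptide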
The depositor's hits bear a star; . = no result given.

SMILES	Tn7 DDE FP	cardiac RTF act	DDE Tn6 FP inh	Cardiac RTF inh	CRFBP-R2 block	CRFR2-BP ag	Tn7 DDE conf	DDE Tn7 FP ctr
Nc1nc(N2C(=O)C3CC=CCC3C2=O)nn1-c1ccccc1 (stereo not given)	16*	15	-5	-17	3	-1	-2	-3
C#CC[N+](C)(C)CCCCCCCCCC	2	17	-8	-15	-4	8	.	.
CC(=O)N1c2ccccc2Oc2cc3ccccc3cc21	-7	1	-3	-7	-20	0	.	.
CCC[C@H]1[C@@H](O)CC[C@@]23CCCN2C(=O)CCC[C@@H]13	2	.	5	.	.	.	.	.
Cn1c(=O)c(Nc2ccc(O)cc2)c2c3c(cccc31)C(=O)c1ccccc1-2	16*	50*	3	-56	3	9	9	5
CSc1ccc(C(O)c2ncc(-c3cccc(F)c3)[nH]2)cc1 (stereo not given)	-4	.	-5	.	.	.	.	.
Cc1ccc(S(=O)(=O)NC(=O)C2(C)CCN2C(=O)c2ccccc2CCc2ccccc2)cc1 (stereo not given)	-3	.	-6	.	.	.	.	.
CCOC(=O)C(C)(C)Oc1cccc2c1S(=O)(=O)c1ccccc1-2	14*	-2	0	-3	0	2	2	1
C=CC[C@@H](CC(=O)N(CCO)Cc1ccccc1)C(=O)N[C@H](COC(=O)[C@@H](CC=C)Cc1ccc(F)cc1)Cc1ccccc1	16*	-3	3	0	-7	2	-1	-4
CC(C)Oc1cccc(C(=O)Nc2nnc([C@H]3C[C@H](O)[C@@H](CO)O3)s2)c1	2	.	9	.	.	.	.	.
O=C(Cc1cn(Cc2ccccc2)c2ccccc12)Nc1ccc(Oc2cccnc2)cc1	9	.	3	.	.	.	.	.
C[C@@]12CCC=C[C@H]1[C@H](c1ccc(/C=C/c3ccccc3)cc1F)N(Cc1ccccc1)C2=O	16*	-1	11	5	-1	4	8	3
COc1ccc(Cn2cc(CN3[C@H](Cc4ccccc4)COc4cc(Br)ccc4S3(=O)=O)nn2)cc1	-2	.	-2	.	.	.	.	.
COc1ccccc1-c1ccccc1C1=CC(=O)CC(C)(C)C1=O	14*	.	0	.	-9	0	3	1
O=C1C=C(NNC(=O)c2ccncc2)CC(c2ccccc2)C1 (stereo not given)	29*	5	5	-15	-10	7	-7	-15
O=C(Nc1ccc2cn[nH]c2c1)c1c(Cl)cccc1Cl	-6	1	2	-5	12	-2	.	.
CCc1ccccc1NC(=S)NC1CC2CCC(C1)N2Cc1ccc(F)cc1 (stereo not given)	14*	3	-11	2	-13	0	-3	-11
COc1cccc(/C=N\NC(=O)c2ccc(Cn3cc(Br)c([N+](=O)[O-])n3)o2)c1O	14*	-4	-13	-11	37	-1	-2	-10
CCN1CCN(S(=O)(=O)c2ccc(Cl)c(C(=O)N(CCc3ccccc3)Cc3ccccc3)c2)CC1	5	-9	0	0	-5	19	.	.
CCOC(=O)c1cc(N2CCCCC2)nc2ccccc12	-5	1	7	-1	-21	0	.	.
CN(Cc1ccccc1)S(=O)(=O)c1cccc(C(=O)OCc2ccc(Oc3ccccc3)cc2)c1	7	.	-5	.	.	.	.	.
CCCS(=O)(=O)n1nc(-c2ccc(C)cc2)cc1N	14*	2	5	-2	-13	-3	-1	-2
